From ChEMBL document CHEMBL1926651, “Design, synthesis, antiviral and cytostatic evaluation of novel isoxazolidine nucleotide analogues with a 1,2,3-triazole linker” (Eur J Med Chem, 2012)
The source made the active and inactive calls. The rule behind the calls is not given here.

Tests used:
[1] = system: Respiratory syncytial virus; experiment: Antiviral activity against Respiratory syncytial virus infected in human HeLa cells assessed as inhibition of viral plaque formation at 250 uM; assay type: functional, organism-based
How it was run: (§1)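 Confluent host cell monolayers were inoculated with 100 CCID50 of virus in the presence of test compound at serial dilutions (250, 50, 10, … μM). Viral cytopathicity was scored once it reached completion in untreated virus-infected controls.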

[2] = system: Human alphaherpesvirus 2; experiment: Antiviral activity against Herpes simplex virus 2 G infected in human HEL cells assessed as inhibition of viral plaque formation at 250 uM; assay type: functional, organism-based; details: strain G
[3] = system: Vesicular stomatitis virus; experiment: Antiviral activity against Vesicular stomatitis virus infected in human HEL cells assessed as inhibition of viral plaque formation at 250 uM; assay type: functional, organism-based; how it was run: as §1
[4] = system: L1210; experiment: Cytotoxicity against mouse L1210 cells 2 days by coulter counting; assay type: functional; details: L1210, 48 h
How it was run: (§2)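 Cells were suspended at 300,000–500,000 cells/mL and added 1:1 to compound dilutions. Incubation was at 37 °C, 2 days for L1210 and 3 days for CEM, HeLa and HEL. Cells were counted with a Coulter counter. CC50 is the concentration inhibiting cell proliferation by 50%.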

[5] = system: Human immunodeficiency virus 2; experiment: Antiviral activity against Human immunodeficiency virus 2 infected in human CEM cells assessed as inhibition of virus-induced giant cell formation after 4 days by microscopic analysis; assay type: functional, organism-based; details: CCRF-CEM
How it was run: (§3)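 CEM cells at about 3 × 10⁵ cells/cm³ were infected with 100 CCID50/mL of HIV-1(IIIB) or HIV-2(ROD), then seeded into wells holding test compound dilutions. After 4 days at 37 °C, virus-induced giant cell formation was scored microscopically.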

[6] = system: CCRF-CEM; experiment: Cytotoxicity against human CEM cells 3 days by coulter counting; assay type: functional; details: 72 h; how it was run: as §2
[7] = system: HeLa; experiment: Cytotoxicity against human HeLa cells 3 days by coulter counting; assay type: functional; details: 72 h; how it was run: as §2
[8] = system: Vaccinia virus; experiment: Antiviral activity against Vaccinia virus infected in human HEL cells assessed as inhibition of viral plaque formation at 250 uM; assay type: functional, organism-based; details: Orthopoxvirus vaccinia; how it was run: as §1
[9] = system: Vesicular stomatitis virus; experiment: Antiviral activity against Vesicular stomatitis virus infected in human Hela cells assessed as inhibition of viral plaque formation at 250 uM; assay type: functional, organism-based
[10] = system: Feline coronavirus; experiment: Antiviral activity against Feline coronavirus infected in CrFK cells assessed as inhibition of viral plaque formation at 250 uM; assay type: functional, organism-based; how it was run: as §1
[11] = system: Human alphaherpesvirus 3; experiment: Antiviral activity against thymidine kinase-deficient Varicella Zoster virus 07/1 infected in human HEL cells assessed as inhibition of viral plaque formation at 250 uM; assay type: functional, organism-based
[12] = system: Felid alphaherpesvirus 1; experiment: Antiviral activity against Felid herpesvirus 1 infected in CrFK cells assessed as inhibition of viral plaque formation at 250 uM; assay type: functional, organism-based; how it was run: as §1
[13] = system: Human alphaherpesvirus 1; experiment: Antiviral activity against Herpes simplex virus 1 KOS infected in human HEL cells assessed as inhibition of viral plaque formation at 250 uM; assay type: functional, organism-based; how it was run: as §1
[14] = system: Human betaherpesvirus 5; experiment: Antiviral activity against Human cytomegalovirus AD169 infected in human HEL cells assessed as inhibition of viral plaque formation at 250 uM; assay type: functional, organism-based
[15] = system: HEL; experiment: Cytotoxicity against human HEL cells 3 days by coulter counting; assay type: functional; details: 72 h; how it was run: as §2
[16] = system: Coxsackievirus B4; experiment: Antiviral activity against Coxsackievirus B4 infected in african green monkey Vero cells assessed as inhibition of viral plaque formation at 250 uM; assay type: functional, organism-based; how it was run: as §1
[17] = system: Human alphaherpesvirus 3; experiment: Antiviral activity against thymidine kinase-positive Varicella Zoster virus Oka infected in human HEL cells assessed as inhibition of viral plaque formation at 250 uM; assay type: functional, cell-based; details: strain Oka vaccine
[18] = system: Human betaherpesvirus 5; experiment: Antiviral activity against Human cytomegalovirus Davis infected in human HEL cells assessed as inhibition of viral plaque formation at 250 uM; assay type: functional, organism-based
[19] = system: Mammalian orthoreovirus 1; experiment: Antiviral activity against Reovirus-1 infected in african green monkey Vero cells assessed as inhibition of viral plaque formation at 250 uM; assay type: functional, organism-based; how it was run: as §1
[20] = system: Human alphaherpesvirus 1; experiment: Antiviral activity against thymidine kinase-deficient acv-resistant Herpes simplex virus 1 KOS infected in human HEL cells assessed as inhibition of viral plaque formation at 250 uM; assay type: functional, organism-based
[21] = system: Coxsackievirus B4; experiment: Antiviral activity against Coxsackievirus B4 infected in human HeLa cells assessed as inhibition of viral plaque formation at 250 uM; assay type: functional, organism-based; how it was run: as §1
[22] = system: Human respirovirus 3; experiment: Antiviral activity against Parainfluenza-3 virus infected in african green monkey Vero cells assessed as inhibition of viral plaque formation at 250 uM; assay type: functional, organism-based; how it was run: as §1
[23] = system: Punta Toro virus; experiment: Antiviral activity against Punta Toro virus infected in african green monkey Vero cells assessed as inhibition of viral plaque formation at 250 uM; assay type: functional, organism-based
[24] = system: Sindbis virus; experiment: Antiviral activity against Sindbis virus infected in african green monkey Vero cells assessed as inhibition of viral plaque formation at 250 uM; assay type: functional, organism-based; how it was run: as §1
[25] = system: Human immunodeficiency virus 1; experiment: Antiviral activity against Human immunodeficiency virus 1 infected in human CEM cells assessed as inhibition of virus-induced giant cell formation after 4 days by microscopic analysis; assay type: functional, organism-based; details: CCRF-CEM; how it was run: as §3

Row | SMILES | Activity [1] | Activity [2] | Activity [3] | CC50 [4] [µM] | Activity [5] | CC50 [6] [µM] | CC50 [7] [µM] | Activity [8] | Activity [9] | Activity [10] | Activity [11] | Activity [12] | Activity [13] | Activity [14] | CC50 [15] [µM] | Activity [16] | Activity [17] | Activity [18] | Activity [19] | Activity [20] | further results
1 | CCOP(=O)(OCC)[C@@H]1C[C@@H](n2cc(C(=O)OC)nn2)ON1C (relative stereo) | inactive | inactive | inactive | 191 | inactive | > 250 | > 250 | inactive | inactive | inactive | inactive | inactive | inactive | inactive | > 100 | inactive | inactive | inactive | inactive | inactive | Activity [21]: inactive; Activity [22]: inactive; Activity [23]: inactive; Activity [24]: inactive; Activity [25]: inactive
2 | CCOP(=O)(OCC)[C@@H]1C[C@H](n2cc(-c3nccn3C)nn2)ON1C | inactive | inactive | inactive | ≥ 250 | inactive | > 250 | > 250 | inactive | inactive | inactive | inactive | inactive | inactive | inactive | > 100 | inactive | inactive | inactive | inactive | inactive | Activity [21]: inactive; Activity [22]: inactive; Activity [23]: inactive; Activity [24]: inactive; Activity [25]: inactive
3 | CCOP(=O)(OCC)[C@@H]1C[C@H](n2cc(Cn3cc(C)c(=O)[nH]c3=O)nn2)ON1C (racemic) | inactive | inactive | inactive | 280 | inactive | > 250 | > 250 | inactive | inactive | inactive | inactive | inactive | inactive | inactive | > 100 | inactive | inactive | inactive | inactive | inactive | Activity [21]: inactive; Activity [22]: inactive; Activity [23]: inactive; Activity [24]: inactive; Activity [25]: inactive
4 | CCOP(=O)(OCC)[C@@H]1C[C@H](n2cc(Cn3ccc(NC(C)=O)nc3=O)nn2)ON1C (relative stereo) | inactive | inactive | inactive | > 250 | inactive | > 250 | > 250 | inactive | inactive | inactive | inactive | inactive | inactive | inactive | > 100 | inactive | inactive | inactive | inactive | inactive | Activity [21]: inactive; Activity [22]: inactive; Activity [23]: inactive; Activity [24]: inactive; Activity [25]: inactive
5 | CCOP(=O)(OCC)[C@@H]1C[C@@H](n2cc(-c3nccn3C)nn2)ON1C | inactive | inactive | inactive | ≥ 250 | inactive | > 250 | > 250 | inactive | inactive | inactive | inactive | inactive | inactive | inactive | > 100 | inactive | inactive | inactive | inactive | inactive | Activity [21]: inactive; Activity [22]: inactive; Activity [23]: inactive; Activity [24]: inactive; Activity [25]: inactive
6 | CCOP(=O)(OCC)[C@@H]1C[C@@H](n2cc(Cn3ccc(=O)[nH]c3=O)nn2)ON1C (relative stereo) | inactive | inactive | inactive | > 250 | inactive | > 250 | ≥ 250 | inactive | inactive | inactive | inactive | inactive | inactive | inactive | > 100 | inactive | inactive | inactive | inactive | inactive | Activity [21]: inactive; Activity [22]: inactive; Activity [23]: inactive; Activity [24]: inactive; Activity [25]: inactive
